# Source: ChEMBL document CHEMBL1121581, “4-Piperazinyl-10H-thieno[2,3-b][1,5]benzodiazepines as potential neuroleptics” (J Med Chem, 1980)
# Columns and labels:
# Mus musculus = assay: Hypothermia in mice after peroral administration; type: functional
# [1] = Lethal dose in mice after perorla administration; type: toxicity, organism-based; conditions: mouse, in vivo, po
# Rattus norvegicus [2] = assay: Compound was assessed for its ability to block a conditioned avoidance response; Dose administered perorally is 25 mg/kg; no significant effect (0-25%block); type: functional; conditions: route oral
# Procedure, shortened: (§1)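 Lilly Wistar rats (120–130 g) trained in a shuttle box to cross on a 5-s buzzer, with mild shock if no response within 1 s of buzzer end. Only rats with a high conditioned response were used. Groups of five were dosed orally 1 h 50 min before the session, then habituated 10 min and tested 20 min. Shocks were scored as % of stimuli and graded 0–5.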
# Rattus norvegicus [3] = assay: Ability to block a conditioned avoidance response; Dose administered perorally is 50 mg/kg.; type: functional; conditions: route oral; procedure, shortened: as §1
# Rattus norvegicus [4] = assay: Compound was assessed for its ability to block a conditioned avoidance response; Dose administered perorally is 10 mg/kg; no significant effect (0-25%block); type: functional; conditions: route oral; procedure, shortened: as §1
# Rattus norvegicus [5] = assay: Compound was assessed for its ability to block a conditioned avoidance response; Dose administered perorally is 50 mg/kg; 76-99%block; type: functional; conditions: route oral; procedure, shortened: as §1
# Rattus norvegicus [6] = assay: Compound was assessed for its ability to produce catalepsy in rats; Dose administered perorally is 50 mg/kg; Group score is 8-15; type: functional; conditions: route oral
# Procedure, shortened: (§2)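 Groups of eight Lilly Wistar rats (180–190 g) were dosed orally, then checked at 0.5, 1, 1.5, 2, 3, 4 and 5 h. Front paws were placed on a 1.5-cm rod 7 cm above the table, and hold time was recorded up to 20 min. Each rat was scored 0–5 and its maximum scores were summed per group (maximum 40), then graded 0–4.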
# Rattus norvegicus [7] = assay: Compound was assessed for its ability to produce catalepsy in rats; Dose administered perorally is 50 mg/kg; Group score is 4-7; type: functional; conditions: route oral; procedure, shortened: as §2
# Rattus norvegicus [8] = assay: Compound was assessed for its ability to produce catalepsy in rats; Dose administered perorally is 50 mg/kg; Group score is 0-3; type: functional; conditions: route oral; procedure, shortened: as §2
# Rattus norvegicus [9] = assay: Compound was assessed for its ability to block a conditioned avoidance response; Dose administered intraperitoneally is 50 mg/kg; no significant effect (0-25%block); type: functional; conditions: route intraperitoneal
# Rattus norvegicus [10] = assay: Compound was assessed for its ability to block a conditioned avoidance response; Dose administered perorally is 10 mg/kg; 31-50%block; type: functional; conditions: route oral; procedure, shortened: as §1
# Rattus norvegicus [11] = assay: Compound was assessed for its ability to produce catalepsy in rats; Dose administered perorally is 10 mg/kg; Group score is 4-7; type: functional; conditions: route oral; procedure, shortened: as §2
# Rattus norvegicus [12] = assay: Compound was assessed for its ability to block a conditioned avoidance response; Dose administered perorally is 50 mg/kg; 26-30%block; type: functional; conditions: route oral; procedure, shortened: as §1
# Rattus norvegicus [13] = assay: Compound was assessed for its ability to block a conditioned avoidance response; Dose administered perorally is 40 mg/kg; 26-30%block; type: functional; conditions: route oral; procedure, shortened: as §1
# Rattus norvegicus [14] = assay: Compound was assessed for its ability to block a conditioned avoidance response; Dose administered perorally is 10 mg/kg; 51-75%block; type: functional; conditions: route oral; procedure, shortened: as §1
Compound,EDmin (Mus musculus),LD50 [1],Activity (Rattus norvegicus [3]),further results
Cc1csc2c1C(N1CCN(C)CC1)=Nc1cc(F)ccc1N2,25 mg/kg,> 200 mg/kg,–,Activity (Rattus norvegicus [2]): 0
CN1CCN(C2=Nc3cc(F)ccc3Nc3sc4c(c32)CCCC4)CC1,100 mg/kg,> 400 mg/kg,0,–
CCCN1CCN(C2=Nc3cc(F)ccc3Nc3sc(CC)cc32)CC1,6.25 mg/kg,> 100 mg/kg,–,Activity (Rattus norvegicus [4]): 0
CCc1cc2c(s1)Nc1ccccc1N=C2N1CCN(Cc2ccccc2)CC1,200 mg/kg,> 400 mg/kg,–,Activity (Rattus norvegicus [5]): 4; Activity (Rattus norvegicus [6]): 2
CCc1cc2c(s1)Nc1ccc([N+](=O)[O-])cc1N=C2N1CCN(C)CC1,50 mg/kg,> 400 mg/kg,–,Activity (Rattus norvegicus [2]): 0
CC(O)c1cc2c(s1)Nc1ccc(F)cc1N=C2N1CCN(C)CC1 (configuration not stated),25 mg/kg,> 400 mg/kg,–,Activity (Rattus norvegicus [5]): 4; Activity (Rattus norvegicus [7]): 1
CCc1cc2c(s1)Nc1ccc(F)cc1N=C2N1CCN(Cc2ccc(Cl)cc2)CC1,>400 mg/kg,> 400 mg/kg,0,Activity (Rattus norvegicus [8]): 0
CCCCCCc1cc2c(s1)Nc1ccc(F)cc1N=C2N1CCN(C)CC1,100 mg/kg,> 400 mg/kg,0,–
CCOC(=O)N1CCN(C2=Nc3ccccc3Nc3sc(CC)cc32)CC1,50 mg/kg,> 400 mg/kg,0,–
CCc1cc2c(s1)Nc1ccc(F)cc1N=C2N1CCN(c2cccc(C(F)(F)F)c2)CC1,>400 mg/kg,400 mg/kg,–,Activity (Rattus norvegicus [9]): 0
CCc1cc2c(s1)Nc1ccc(F)cc1N=C2NCCO,200 mg/kg,> 800 mg/kg,0,Activity (Rattus norvegicus [8]): 0
CCc1cc2c(s1)Nc1ccc(F)cc1N=C2NCCN1CCN(c2ccccc2)CC1,>400 mg/kg,> 800 mg/kg,0,Activity (Rattus norvegicus [8]): 0
CN1CCN(C2=Nc3ccccc3Nc3sc(C(C)(C)C)cc32)CC1,12.5 mg/kg,400 mg/kg,–,Activity (Rattus norvegicus [4]): 0
CCc1cc2c(s1)Nc1ccc(F)cc1N=C2NCCCN1CCOCC1,400 mg/kg,800 mg/kg,–,Activity (Rattus norvegicus [9]): 0
CCOC(=O)N1CCN(C2=Nc3cc(F)ccc3Nc3sc(C)cc32)CC1,>400 mg/kg,> 400 mg/kg,0,–
CCc1cc2c(s1)Nc1ccc(F)cc1N=C2N1CCCCC1,12.5 mg/kg,> 200 mg/kg,0,–
CCc1cc2c(s1)Nc1ccc(F)cc1N=C2N1CCN(c2ccccc2)CC1,>400 mg/kg,> 400 mg/kg,–,Activity (Rattus norvegicus [9]): 0
CCc1cc2c(s1)Nc1ccccc1N=C2N1CCN(CC)CC1,50 mg/kg,200 mg/kg,–,Activity (Rattus norvegicus [10]): 2; Activity (Rattus norvegicus [11]): 1

Compound,EDmin (Mus musculus),LD50 [1],Activity (Rattus norvegicus [3]),further results
CCc1cc2c(s1)Nc1ccc(Cl)cc1N=C2N1CCNCC1,50 mg/kg,> 400 mg/kg,0,Activity (Rattus norvegicus [8]): 0
CCc1cc2c(s1)Nc1ccc(S(C)(=O)=O)cc1N=C2N1CCN(C)CC1,>400 mg/kg,> 400 mg/kg,0,–
CN1CCN(C2=Nc3cc(F)ccc3Nc3sc(-c4ccccc4)cc32)CC1,50 mg/kg,> 400 mg/kg,0,Activity (Rattus norvegicus [8]): 0
CCc1cc2c(s1)Nc1ccc(Cl)cc1C(N1CCN(C)CC1)=N2,50 mg/kg,> 100 mg/kg,0,–
CCc1cc2c(s1)Nc1cc(F)cc(F)c1N=C2N1CCN(C)CC1,25 mg/kg,600 mg/kg,–,Activity (Rattus norvegicus [12]): 1; Activity (Rattus norvegicus [7]): 1
CC(=O)c1cc2c(s1)Nc1ccccc1C(N1CCN(C)CC1)=N2,200 mg/kg,> 400 mg/kg,–,Activity (Rattus norvegicus [13]): 1
Cc1cc2c(s1)Nc1ccc(F)cc1N=C2N1CCNCC1,100 mg/kg,400 mg/kg,–,Activity (Rattus norvegicus [12]): 1
CCc1cc2c(s1)Nc1ccc(SC)cc1N=C2N1CCN(C)CC1,100 mg/kg,> 200 mg/kg,0,–
CCc1cc2c(s1)Nc1ccc(F)cc1N=C2N1CCN(c2cccc(Cl)c2)CC1,>400 mg/kg,> 400 mg/kg,–,Activity (Rattus norvegicus [9]): 0
CCOC(=O)N1CCN(C2=Nc3cc(F)ccc3Nc3sc(CC)cc32)CC1,100 mg/kg,> 800 mg/kg,0,Activity (Rattus norvegicus [8]): 0
CCc1cc2c(s1)Nc1ccc(F)cc1N=C2N1CCOCC1,>400 mg/kg,> 400 mg/kg,0,–
CCc1cc2c(s1)Nc1ccccc1N=C2N1CCNCC1,100 mg/kg,800 mg/kg,0,–
CCc1cc2c(s1)Nc1ccc(S(=O)(=O)N(C)C)cc1N=C2N1CCN(C)CC1,>800 mg/kg,> 800 mg/kg,0,–
CCc1cc2c(s1)Nc1ccccc1C(N1CCN(C)CC1)=N2,100 mg/kg,> 200 mg/kg,–,Activity (Rattus norvegicus [2]): 0
CCc1cc2c(s1)Nc1ccc(F)cc1N=C2NCCN1CCOCC1,200 mg/kg,400 mg/kg,–,Activity (Rattus norvegicus [9]): 0
CN(C)CCCN1c2ccccc2Sc2ccc(Cl)cc21 [CHLORPROMAZINE],6.25 mg/kg,400 mg/kg,–,Activity (Rattus norvegicus [14]): 3; Activity (Rattus norvegicus [11]): 1
OCCN1CCN(CC/C=C2\c3ccccc3Sc3ccc(C(F)(F)F)cc32)CC1 [E-FLUPENTIXOL],>400 mg/kg,> 400 mg/kg,–,Activity (Rattus norvegicus [12]): 1; Activity (Rattus norvegicus [8]): 0
